From PubChem BioAssay
RAD52 inh = RAD52 (human) annealing inhibition. P43351. recombinant RAD52 DNA annealing, FRET fluorescence. inhibition, % at 18.7 µM. 360,000 tested, 0.46% active;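 active = every replicate showing at least 50% inhibition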
Target sequence (P43351 whole entry, looked up): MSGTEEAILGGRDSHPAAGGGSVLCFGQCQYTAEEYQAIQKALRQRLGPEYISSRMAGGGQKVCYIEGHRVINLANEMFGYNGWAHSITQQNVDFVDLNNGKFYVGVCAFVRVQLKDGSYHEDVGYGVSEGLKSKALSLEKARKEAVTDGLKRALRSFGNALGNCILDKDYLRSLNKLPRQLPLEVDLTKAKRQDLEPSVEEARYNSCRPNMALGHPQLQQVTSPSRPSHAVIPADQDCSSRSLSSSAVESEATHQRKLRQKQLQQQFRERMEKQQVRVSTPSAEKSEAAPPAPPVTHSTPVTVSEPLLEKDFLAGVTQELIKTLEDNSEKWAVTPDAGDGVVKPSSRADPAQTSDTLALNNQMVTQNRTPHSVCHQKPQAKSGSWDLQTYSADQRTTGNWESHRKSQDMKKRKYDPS
Casp6 inh = inhibitors of human caspase-6 | P55212 | purified caspase-6, Z-VEID-R110 cleavage fluorescence | inhibition, % at 12.5 µM | 350,000 tested, 0.53% active | AID 686996;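 active = mean inhibition across replicates at least about 35%, with every replicate also reaching that limit, limit read from the data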;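 also: 0% = median of neutral control wells and 100% = no fluorescence left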
S100A4 MyoIIA = inhibitors of human S100A4 binding to myosin IIA peptide | S100A4/TAMRA-MyoIIA peptide fluorescence polarization | inhibition, % at 10.7 µM | 360,000 tested, 0.14% active;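 active = mean inhibition of at least 70% across replicates, with every replicate also reaching that level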
Target sequence (P26447 whole entry, looked up): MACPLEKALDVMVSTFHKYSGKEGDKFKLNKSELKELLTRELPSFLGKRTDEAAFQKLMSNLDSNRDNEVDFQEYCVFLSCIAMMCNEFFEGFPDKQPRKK
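Test system – S100A4 monomer (human) · Compound – single-point compound testing · Schedule – 5 min incubation before reading · Probe or stimulus – TAMRA-labelled myosin IIA heavy-chain peptide probe, 5 nM · Benchmarks – neutral control DMSO, positive control TFP · Medium – Calcium-containing HEPES buffer, pH 7.2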
RAD54 inh = inhibitors of human RAD54 branch migration. Q92698. RAD54 Holliday junction branch migration, FAM/BHQ fluorescence. inhibition, % at 10.4 µM. 360,000 tested, 0.14% active. AID 602329;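 active = mean normalized replicate activity at least 40 and at least half of replicates scoring 40 or more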;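 also: 0% = median of neutral control wells and 100% = median of positive control wells; inhibitors cause a drop in the FAM fluorescence signal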
MLL AF4-AF9 inh = blocks AF4 peptide binding to human AF9; 350,000 tested, 0.47% active; AID 651704; P42568; AlphaScreen, biotin-AF4 peptide binding to FLAG-AF9; inhibition, % at 10 µM;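 active = every replicate reaching a set inhibition limit, whatever the replicate mean, cut at about 25% in these data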;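 also: 0% = plate neutral control median and 100% = total signal loss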
XiGFP reactiv = activators of X-chromosome reactivation in mouse fibroblasts. XiGFP mouse fibroblasts, % GFP-positive cells imaging, 3 d; cells co-treated with 5-aza-dC sensitizer; scaled so ellipticine positive control = 100%. activation, % at 7.58 µM. 360,000 tested, 0.055% active. AID 743238;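 active = mean normalized replicate activation at least 10% and every replicate at or above 10%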;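 also: 0% = median of on-plate neutral control wells and 100% = ellipticine 6 µM median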
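Material: XiGFP fibroblasts, SV40-immortalized. Buffer or medium: DMEM plus 5-aza-dC sensitizer. Compound: single concentration per compound, delivered by pin transfer. Times: 3 days compound exposure. Controls: ellipticine 6 µM.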
Active calls of the source: *; u = inconclusive; x = no result given. Sampled rows, rich in hits. Any-hit rate of the full collection: about 1.3%.

SMILES | RAD52 inh | Casp6 inh | S100A4 MyoIIA | RAD54 inh | MLL AF4-AF9 inh | XiGFP reactiv
CO[C@H]1CC[C@H]2CCN(C)C(=O)C[C@@H](c3ccccc3)CN(C)C(=O)c3cc(C#N)ccc3OC[C@@H]1O2 | x | x | x | x | x | 0
COc1c(O)cc2oc(-c3ccc(O)cc3)cc(=O)c2c1O | 6 | 4 | 1 | 7 | 5 | 0
COc1cccc(CN2C[C@@H]3N[C@H](C2)C3c2ccc(-c3ccncc3)cc2)c1 (stereo not given in full) | -8 | 4 | 9 | x | 11 | 0
C=Cc1cnc([N+](=O)[O-])n1C | 11 | 2 | 2 | -3 | -6 | 88*
CCOc1ccccc1CNC(=O)c1cc2occc2n1C | -28 | 1 | 183* | 3 | 6 | 0
O=c1cc(-c2ccc(O)cc2)oc2c(O)c(O)c(O)c(O)c12 | 10 | 63* | -12 | 24 | -3 | x
O=C(C[C@@H]1CC[C@@H]2[C@H](COC[C@@H](O)CN2C(=O)c2ccc3c(c2)OCO3)O1)NCCN1CCCC1 | -26 | -1 | 73* | x | -10 | 0
CNC(=S)N(CCc1cccc(C)c1)Cc1cc2cc(OC)c(OC)cc2[nH]c1=O | -15 | 1 | 2 | x | 8 | 0
CN(C(=O)c1ccc(Cl)cc1)c1ccc(OCC(=O)Nc2cc(C(=O)O)ccc2Cl)cc1 | -3 | 36* | -3 | x | -7 | 0
Cn1c(=O)[nH]c(=O)c2c1nc(CN1CCOCC1)n2Cc1ccccc1 | -8 | 51* | -2 | -1 | 6 | x
COc1ccc(CC(=O)OCC(=O)c2ccc[nH]2)cc1 | -12 | 1 | 2 | 0 | 1 | 0
C=C[C@]1(C)C=C2C(=O)[C@@]3(O)OC(=O)[C@@]4(CCCC(C)(C)[C@H]34)[C@@]2(O)CC1 | 10 | 37* | 0 | 1 | -3 | 1
O=C1NC[C@@H](CCCCN2CCN(CCc3ccc(O)cc3)C(=O)C2=O)N(CCc2ccc(O)cc2)C1=O | -9 | 40* | -1 | x | -3 | 0
CC(=O)N1[C@H](C(=O)N[C@@H](C)c2ccccc2)[C@@H](CO)[C@@H]2Cn3c(cccc3=O)[C@@H]21 | 2 | 1 | 10 | -4 | -1 | 0
Cc1cc(=O)[nH]c(SCC(=O)c2ccc(O)c(O)c2)n1 | -7 | 36* | -2 | 11 | -4 | 0
C[C@@H]1CCCCO[C@@H](CN(C)Cc2ccccc2)[C@@H](C)CN([C@@H](C)CO)C(=O)c2cc(NC(=O)Nc3cccc4ccccc34)ccc2O1 | 4 | 0 | 3 | 10 | 7 | 0
COCC(=O)N1[C@@H]2c3ccc(/C=C/c4ccccc4)c(=O)n3C[C@H]1[C@H](CO)[C@H]2C(=O)N1CCCCC1 | -5 | 2 | u | -16 | 1 | 0
Cc1ccc(C)c(NC(=O)CSc2sc3c(O)cc(=O)[nH]c3c2C#N)c1 | -22 | 47* | -2 | -6 | 2 | 0
O=C1C=CC(=O)c2c(O)c(N3CCN(CCOCCO)CC3)c(Br)c(O)c21 | 43 | 97* | 15 | x | 19 | 0
Fc1cccc(CN2C[C@@H]3N[C@H](C2)C3c2ccc(/C=C/c3ccccc3)cc2)c1 (stereo not given in full) | x | x | x | x | x | 0
Cc1noc(C)c1NC(=O)Nc1cccc2c1O[C@H](CN(C)C(=O)Nc1cccc3ccccc13)[C@H](C)CN([C@H](C)CO)C2=O | 0 | 2 | -6 | 3 | 2 | 0
CCOc1cccc(-c2cc(N3CCN(CCO)CC3)n3nccc3n2)c1 | 18 | -10 | 11 | 11 | 2 | 0
O=[N+]([O-])c1ccccc1/C=N\N1CCN(c2ccccc2)CC1 | -17 | 0 | 3 | x | 7 | 0
CN(C)CC(=O)N[C@H]1CC[C@H](CCn2cc(CN(C)C)nn2)O[C@@H]1CO | 11 | 1 | 6 | 2 | -8 | 0
N#C/C(=C/c1cccc(O)c1)C(=O)NCc1ccc(Cl)cc1 | -6 | -1 | -6 | 11 | 2 | 0
SMILES | RAD52 inh | Casp6 inh | S100A4 MyoIIA | RAD54 inh | MLL AF4-AF9 inh | XiGFP reactiv
O=C1NC2c3c(Cl)sc(Cl)c3C(=O)C2O1 (stereo not given) | -42 | 69* | 2 | x | -10 | 1
CC[n+]1c(/C=C(\C)OC)sc2ccccc21 | -5 | 7 | -5 | x | -5 | 0
N=C1S/C(=C\c2ccco2)C(=O)N1c1nccs1 | -22 | 37* | 2 | -11 | 0 | 0
CC(C)C#Cc1ccc([C@H]2[C@@H](CO)N3C(=O)CN(C(=O)NC4CCCCC4)C[C@@H]23)cc1 | 58* | -1 | 9 | x | 2 | 0
O=C(Nc1ccc(NC(=O)C2CC2)cc1)c1cccs1 | -7 | 59* | 0 | 1 | 0 | 1
CC1(C)Cc2c(c(N3CCOCC3)nc3sc4c(NCCN)ncnc4c23)CO1 | 0 | 2 | 9 | x | 6 | 0
C[C@@H]1CN([C@@H](C)CO)S(=O)(=O)c2ccc(C#Cc3cccc(F)c3)cc2O[C@H]1CN(C)C | 51* | 2 | 12 | -4 | 7 | 0
C[C@@H]1CN([C@H](C)CO)C(=O)c2cccc(NC(=O)CCCCCC(=O)Nc3ccccc3N)c2O[C@H]1CN(C)S(=O)(=O)c1cccs1 | -28 | 3 | 74* | x | 1 | 0
CCC(=O)Nc1ccc2c(c1)C(=O)N(C)C[C@H](OC)[C@@H](C)CN(C(=O)c1ccccn1)[C@@H](C)CO2 | -19 | 2 | 15 | -5 | 26* | 0
N#Cc1cccc(-c2ccc3c(c2)[C@H]2[C@H](CCN2S(=O)(=O)c2cccc(F)c2)[C@H](CO)N3)c1 | 1 | -1 | 1 | 9 | -4 | 0
COC(=O)c1ccc(C(=O)OC)c(NC(=O)CN(c2ccc3c(c2)OCO3)S(C)(=O)=O)c1 | 1 | 42* | -2 | -2 | 5 | x
C[C@@H]1CN(C)C(=O)c2cccc(NS(C)(=O)=O)c2O[C@H]1CN(C)C | x | x | x | x | x | 0
Cc1cc(N2CCOCC2)nc2ccc(NC(=S)NCCN(C)C)cc12 | 43 | x | -1 | 30 | 2 | 0
C[C@H](CO)N1C[C@H](C)[C@@H](CN(C)C)Oc2ccc(NS(=O)(=O)c3ccc(F)cc3)cc2CC1=O | 8 | -4 | -1 | 4 | -1 | 0
O=S(=O)(N[C@@H]1CC[C@@H](CCn2cc(C3CC3)nn2)O[C@@H]1CO)c1ccc(F)cc1 | -5 | -3 | -37 | -8 | -2 | 0
